Active and inactive are the calls of the source. The calls are words filed in the database; no cut-off is given here.
Assays:
MIA PaCa-2 [1] = assay: Induction of cell cycle arrest in human MIAPaCa2 cells assessed as accumulation at G1 phase at 5 uM after 48 hrs by flow cytometry (reference value: 44.7 +/- 7.21%); format: functional
HeLa [2] = assay: Induction of cell cycle arrest in human HeLa cells assessed as accumulation at G1 phase at 1 uM after 48 hrs by flow cytometry relative to control; format: functional
Method in brief: (§1)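 Cells were seeded at 3×10⁵ per well in 6-well plates and treated after overnight incubation for 24 and 48 h. They were trypsinized, washed three times in PBS, fixed in cold ethanol and stored at −20 °C. Pellets were washed twice in PBS and treated with RNase A at 37 °C for 15 min, then stained with PI for 30 min in the dark. DNA content was measured by flow cytometry.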

MIA PaCa-2 [3] = assay: Induction of cell cycle arrest in human MIAPaCa2 cells assessed as accumulation at S phase at 5 uM after 48 hrs by flow cytometry (reference value: 46 +/- 8.13%); format: functional
HeLa [4] = assay: Induction of cell cycle arrest in human HeLa cells assessed as accumulation at G2/M phase at 1 uM after 48 hrs by flow cytometry relative to control; format: functional; method in brief: as §1
SW-620 [5] = assay: Induction of cell cycle arrest in human SW620 cells assessed as accumulation at subG1 phase at 5 uM after 24 hrs by flow cytometry (reference value: 0.37 +/- 0.36%); format: functional
MIA PaCa-2 [6] = assay: Induction of cell cycle arrest in human MIAPaCa2 cells assessed as accumulation at subG1 phase at 5 uM after 24 hrs by flow cytometry (reference value: 0.32 +/- 0.009%); format: functional
SW-620 [7] = assay: Induction of cell cycle arrest in human SW620 cells assessed as accumulation at subG1 phase at 1 uM after 24 hrs by flow cytometry (reference value: 0.37 +/- 0.36%); format: functional
MIA PaCa-2 [8] = assay: Induction of apoptosis in human MIAPaCa2 cells at 1 to 5 uM after 24 to 48 hrs by annexin V-/PI staining
SW-620 [9] = assay: Induction of cell cycle arrest in human SW620 cells assessed as accumulation at S phase at 5 uM after 48 hrs by flow cytometry (reference value: 41.7 +/- 2.47%); format: functional
HeLa [10] = assay: Induction of cell cycle arrest in human HeLa cells assessed as accumulation at G2/M phase at 5 uM after 24 hrs by flow cytometry relative to control; format: functional; method in brief: as §1
MIA PaCa-2 [11] = assay: Induction of cell cycle arrest in human MIAPaCa2 cells assessed as accumulation at subG1 phase at 1 uM after 48 hrs by flow cytometry (reference value: 0.20 +/- 0.06%); format: functional
HeLa [12] = assay: Induction of cell cycle arrest in human HeLa cells assessed as accumulation at subG1 phase at 5 uM after 48 hrs by flow cytometry relative to control; format: functional; method in brief: as §1
MIA PaCa-2 [13] = assay: Induction of cell cycle arrest in human MIAPaCa2 cells assessed as accumulation at G2/M phase at 5 uM after 24 hrs by flow cytometry (reference value: 10.3 +/- 0.07%); format: functional
HeLa [14] = assay: Induction of cell cycle arrest in human HeLa cells assessed as accumulation at S phase at 5 uM after 48 hrs by flow cytometry relative to control; format: functional; method in brief: as §1
HeLa [15] = assay: Induction of cell cycle arrest in human HeLa cells assessed as accumulation at subG1 phase at 5 uM after 24 hrs by flow cytometry relative to control; format: functional; method in brief: as §1
MIA PaCa-2 [16] = assay: Induction of cell cycle arrest in human MIAPaCa2 cells assessed as accumulation at G1 phase at 1 uM after 24 hrs by flow cytometry (reference value: 55.4 +/- 0.01%); format: functional; method in brief: as §1
HeLa [17] = assay: Induction of apoptosis in human HeLa cells at 1 to 5 uM after 24 to 48 hrs by annexin V/PI staining; format: functional, cell-based
Method in brief: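 Cells were seeded on slides, incubated 24 h, then exposed to compound for 24 and 48 h. They were washed with PBS and binding buffer, incubated with annexin-V for 10 min, washed with binding buffer, and stained with PI.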

MIA PaCa-2 [18] = assay: Induction of cell cycle arrest in human MIAPaCa2 cells assessed as accumulation at subG1 phase at 1 uM after 24 hrs by flow cytometry (reference value: 0.32 +/- 0.009%); format: functional
MCF7 = assay: Cytostatic activity against human MCF7 cells assessed as inhibition of cell proliferation after 72 hrs by MTT assay; format: functional, cell-based; conditions: MCF7, 72 h
Method in brief: (§2)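 Monolayer cells grown in DMEM with 10% FBS were seeded on day 0 at 3000–6000 cells/well, set by each line's doubling time. Agents were added the next step in five 10-fold dilutions (0.01–100) for 72 h, with DMSO ≤0.1% and a solvent control. MTT absorbance was converted to percentage growth versus untreated wells on the same plate. Where all PGs exceeded 50, the top concentration was reported as ">". ANOVA/Tukey, p<0.05.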

WI-38 = assay: Cytotoxicity against human WI38 cells assessed as inhibition of cell proliferation after 72 hrs by MTT assay; format: cell-based; conditions: WI-38, 72 h; method in brief: as §2
MIA PaCa-2 [19] = assay: Induction of cell cycle arrest in human MIAPaCa2 cells assessed as accumulation at G2/M phase at 1 uM after 24 hrs by flow cytometry (reference value: 10.3 +/- 0.07%); format: functional
SW-620 [20] = assay: Induction of cell cycle arrest in human SW620 cells assessed as accumulation at G1 phase at 5 uM after 24 hrs by flow cytometry (reference value: 51.6 +/- 0.07%); format: functional
HeLa [21] = assay: Induction of cell cycle arrest in human HeLa cells assessed as accumulation at G2/M phase at 5 uM after 48 hrs by flow cytometry relative to control; format: functional; method in brief: as §1
SW-620 [22] = assay: Induction of cell cycle arrest in human SW620 cells assessed as accumulation at G1 phase at 1 uM after 24 hrs by flow cytometry (reference value: 51.6 +/- 0.07%); format: functional
HeLa [23] = assay: Induction of cell cycle arrest in human HeLa cells assessed as accumulation at subG1 phase at 1 uM after 24 hrs by flow cytometry relative to control; format: functional; method in brief: as §1
SW-620 [24] = assay: Induction of cell cycle arrest in human SW620 cells assessed as accumulation at S phase at 5 uM after 24 hrs by flow cytometry (reference value: 37.7 +/- 0.01%); format: functional
SW-620 [25] = assay: Induction of cell cycle arrest in human SW620 cells assessed as accumulation at S phase at 1 uM after 48 hrs by flow cytometry (reference value: 41.7 +/- 2.47%); format: functional
HeLa [26] = assay: Induction of cell cycle arrest in human HeLa cells assessed as accumulation at G2/M phase at 1 uM after 24 hrs by flow cytometry relative to control; format: functional; method in brief: as §1
SW-620 [27] = assay: Induction of cell cycle arrest in human SW620 cells assessed as accumulation at G1 phase at 5 uM after 48 hrs by flow cytometry (reference value: 46.6 +/- 4.88%); format: functional
HeLa [28] = assay: Induction of cell cycle arrest in human HeLa cells assessed as accumulation at subG1 phase at 1 uM after 48 hrs by flow cytometry relative to control; format: functional; method in brief: as §1
MIA PaCa-2 [29] = assay: Induction of cell cycle arrest in human MIAPaCa2 cells assessed as accumulation at G1 phase at 1 uM after 48 hrs by flow cytometry (reference value: 44.7 +/- 7.21%); format: functional
HeLa [30] = assay: Cytostatic activity against human HeLa cells assessed as inhibition of cell proliferation after 72 hrs by MTT assay; format: functional, cell-based; method in brief: as §2

Q: With `Nc1ncn(C/C=C2\OC(=O)C(OCc3ccccc3)=C2OCc2ccccc2)c(=O)n1` as the molecule, how does the Activity (MIA PaCa-2 [1]) read?
A: 29%

Q: What about the Activity (HeLa [2]) of the same molecule?
A: 20.1%

Q: And the Activity (MIA PaCa-2 [3])?
A: 60.9%

Q: What about the Activity (HeLa [4]) of the same molecule?
A: 14.4%

Q: What about the Activity (SW-620 [5]) of the same molecule?
A: 0.2%

Q: What about the Activity (MIA PaCa-2 [6]) of the same molecule?
A: 0.21%

Q: What about the Activity (SW-620 [7]) of the same molecule?
A: 0.56%

Q: And the Activity (MIA PaCa-2 [8])?
A: inactive

Q: And the Activity (SW-620 [9])?
A: 51.8%

Q: What about the Activity (HeLa [10]) of the same molecule?
A: 11.5%

Q: And the Activity (MIA PaCa-2 [11])?
A: 0.18%

Q: What about the Activity (HeLa [12]) of the same molecule?
A: 0.23%

Q: What about the Activity (MIA PaCa-2 [13]) of the same molecule?
A: 7.05%

Q: What about the Activity (HeLa [14]) of the same molecule?
A: 62.3%

Q: And the Activity (HeLa [15])?
A: 0%

Q: What about the Activity (MIA PaCa-2 [16]) of the same molecule?
A: 55.6%

Q: And the Activity (HeLa [17])?
A: inactive

Q: And the Activity (MIA PaCa-2 [18])?
A: 0.2%

Q: And the IC50 (MCF7)?
A: 3.49 µM

Q: And the IC50 (WI-38)?
A: 4.67 µM

Q: And the Activity (MIA PaCa-2 [19])?
A: 14.9%

Q: What about the Activity (SW-620 [20]) of the same molecule?
A: 24.1%

Q: What about the Activity (HeLa [21]) of the same molecule?
A: 13.9%

Q: And the Activity (SW-620 [22])?
A: 41.3%

Q: What about the Activity (HeLa [23]) of the same molecule?
A: 0%

Q: And the Activity (SW-620 [24])?
A: 58.3%

Q: And the Activity (SW-620 [25])?
A: 58.9%

Q: What about the Activity (HeLa [26]) of the same molecule?
A: 11.9%

Q: And the Activity (SW-620 [27])?
A: 39.1%

Q: And the Activity (HeLa [28])?
A: 0.02%

Q: And the Activity (MIA PaCa-2 [29])?
A: 22.9%

Q: What about the IC50 (HeLa [30]) of the same molecule?
A: 5.91 µM
